The values that follow come from ChEMBL document CHEMBL1124401, “1-(2,3-Dideoxy-beta-D-glycero-pent-2-enofuranosyl)thymine. A highly potent and selective anti-HIV agent” (J Med Chem, 1989).

Series [1] relates to CCRF-CEM. Kind of series: In vitro antiviral test was performed on HIV(LAV strain) infected CEM cells. The class given is functional. Particulars: Homo sapiens, read-out: ID50 (the source's name). The method in brief: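 CEM-F cells infected with about 30 TCID50 of HIV (LAV strain), held 45 min at 37 °C, then given compound at various concentrations in culture medium and incubated 8 days. Virus expression read as p24 gag antigen in culture supernatant by sandwich/enzyme-capture ELISA. ID50 (μM) taken as the dose inhibiting 50% of virus expression.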

Series [2] has as its system CCRF-CEM. Kind of series: Cellular toxicity was measured in CEM cells after 8 days by using a [3H]- thymidine uptake assay. The format is cell-based. The conditions noted are these: human, 192 h, read-out: TCID50. The method in brief: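 Uninfected CEM cells treated with various compound concentrations for 8 days; cytotoxicity read by [3H]thymidine uptake and expressed as 50% tissue culture inhibitory dose (TCID50).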

The nature of series [3]: The 90% inhibitory concentration expresses cellular toxicity measured against normal human granulocyte-monocyte cells.
A short description of series [4]: The 50% inhibitory concentration expresses cellular toxicity measured against normal human granulocyte-monocyte cells.
The nature of series [5]: The 50% inhibitory concentration expresses cellular toxicity measured against normal human erythrocyte progenitor cells (BFU-E). The conditions noted are these: read-out: ID50 (the source's name).
Series [6] concerns CCRF-CEM. Kind of series: Cellular toxicity measured in CEM cells.
Series [7] in a line: Cellular toxicity was measured in normal human granulocyte-monocyte progenitor cells (CFU-GM). Particulars: read-out: ID50 (the source's name).
Series [8] has as its system Human immunodeficiency virus. Nature of the series: The inhibition of compound was determined by reverse transcriptase assay using DNA as template. The class given is functional. The method in brief:
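HIV reverse transcriptase assay (DNA-dependent DNA polymerase activity) with poly(dA):oligo(dT) as DNA template/primer. Various triphosphate concentrations were tested, and Ki was derived from Dixon plots.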

Series [9] relates to Human immunodeficiency virus. Kind of series: The inhibition of compound was determined by reverse transcriptase assay using RNA as template. The class given is functional. The method in brief:
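HIV reverse transcriptase assay with poly(rA):oligo(dT) as RNA template/primer. Various triphosphate concentrations were tested, and Ki was derived from Dixon plots.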

pIC50, pKi: −log10 of the molar value.

For orientation: pKi means the negative decadic logarithm of the Ki, by convention in mol/L. A low value points to a large Ki.

On to `Cc1cn([C@H]2C=C[C@@H](CO)O2)c(=O)[nH]c1=O` [STAVUDINE], for which the pIC50 in series [1] is 6.82. Moreover, the CC50 in [2] came out at 90 µM; in series [5], 10 µM. The ID90 in [3] was over 100 µM. The molecule further registered an ID50 in series [4] of 100 µM.
With `Cc1cn([C@H]2C[C@H](N=[N+]=[N-])[C@@H](CO)O2)c(=O)[nH]c1=O` [ZIDOVUDINE], in series [1], the pIC50 was 7.00. The molecule also gave an ID90 in [3] of 20 µM. Also, the CC50 in series [6] was 29 µM; in series [7] it was 1 µM; in series [5] it was 6.7 µM.
For the molecule `Cc1cn([C@H]2CC[C@@H](COP(=O)(O)OP(=O)(O)OP(=O)(O)O)O2)c(=O)[nH]c1=O`, the negative logarithm of the Ki (pKi) in series [8] was 4.08; in [9] it was 7.30.
On to `Cc1cn([C@H]2C=C[C@@H](COP(=O)(O)OP(=O)(O)OP(=O)(O)O)O2)c(=O)[nH]c1=O` [STAVUDINE TRIPHOSPHATE], for which the negative-log Ki (pKi) in [8] was 4.15; in series [9], 7.49.
Take `Cc1cn([C@H]2C[C@H](N=[N+]=[N-])[C@@H](COP(=O)(O)OP(=O)(O)OP(=O)(O)O)O2)c(=O)[nH]c1=O` [ZIDOVUDINE TRIPHOSPHATE]: the pKi in [8] was 4.08; in [9] it was 8.15.
